How the values were obtained:
Pseudomonas aeruginosa = test: Antibacterial activity against Pseudomonas aeruginosa ATCC 27853 incubated for 48 hrs and measured by broth microdilution assay; assay type: functional
Procedure, shortened: (§1)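 MICs in µg/mL were measured against the reference strains S. aureus ATCC 9144, B. subtilis 168, E. coli ATCC 25922 and P. aeruginosa ATCC 27853. Compounds were tested as di-TFA salts.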

[1] = Hemolytic activity in human RBC measured after 1 hr by microplate reader method; assay type: toxicity, cell-based, Erythrocyte; conditions: human, human red blood cells (erythrocytes)
Procedure, shortened: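 Human red blood cell lysis was used as the cytotoxicity read-out, expressed as EC50 in µg/mL. The highest concentration tested was 500 µM. Compounds were tested as di-TFA salts.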

Escherichia coli = test: Antibacterial activity against Escherichia coli ATCC 25922 incubated for 48 hrs and measured by broth microdilution assay; assay type: functional; procedure, shortened: as §1
Bacillus subtilis = test: Antibacterial activity against Bacillus subtilis 168 incubated for 48 hrs and measured by broth microdilution assay; assay type: functional; procedure, shortened: as §1
Staphylococcus aureus = test: Antibacterial activity against Staphylococcus aureus ATCC 9144 incubated for 48 hrs and measured by broth microdilution assay; assay type: functional; procedure, shortened: as §1

Compound	MIC (Pseudomonas aeruginosa)	EC50 at 1 h [1]	MIC (Escherichia coli)	MIC (Bacillus subtilis)	MIC (Staphylococcus aureus)
NCCCCN1C(=O)N(CCCCN)C(=O)C(Cc2cc(Br)cc(Br)c2)(C2CCCC2)C1=O.O=C(O)C(F)(F)F.O=C(O)C(F)(F)F	64 µg/mL	> 407 µg/mL	64 µg/mL	8 µg/mL	16 µg/mL
NCCCCCCN1C(=O)N(CCCCCCN)C(=O)C(Cc2cc(Br)cc(Br)c2)(Cc2cc(Br)cc(Br)c2)C1=O.O=C(O)C(F)(F)F.O=C(O)C(F)(F)F	16 µg/mL	30 µg/mL	4 µg/mL	4 µg/mL	4 µg/mL
CCCCCCC1(CCCCCC)C(=O)N(CCCCNC(=N)N)C(=O)N(CCCCNC(=N)N)C1=O.O=C(O)C(F)(F)F.O=C(O)C(F)(F)F	16 µg/mL	143 µg/mL	4 µg/mL	2 µg/mL	2 µg/mL
N=C(N)NCCCCCCN1C(=O)N(CCCCCCNC(=N)N)C(=O)C(Cc2cc(Br)cc(Br)c2)(Cc2cc(Br)cc(Br)c2)C1=O.O=C(O)C(F)(F)F.O=C(O)C(F)(F)F	32 µg/mL	57 µg/mL	4 µg/mL	4 µg/mL	4 µg/mL
NCCCCN1C(=O)N(CCCCN)C(=O)C(Cc2cc(Br)cc(Br)c2)(Cc2cc(C(F)(F)F)cc(C(F)(F)F)c2)C1=O.O=C(O)C(F)(F)F.O=C(O)C(F)(F)F	8 µg/mL	93 µg/mL	8 µg/mL	2 µg/mL	8 µg/mL
NCCCCN1C(=O)N(CCCCN)C(=O)C(Cc2cc(Br)cc(Br)c2)(Cc2ccc(Br)c3ccccc23)C1=O.O=C(O)C(F)(F)F.O=C(O)C(F)(F)F	8 µg/mL	47 µg/mL	4 µg/mL	4 µg/mL	4 µg/mL
O=C(O)c1cn(C2CC2)c2cc(N3CCNCC3)c(F)cc2c1=O [CIPROFLOXACIN]	–	–	< 0.03 µg/mL	< 0.03 µg/mL	–
N=C(N)N[C@H]1C[C@H](N2C(=O)N([C@H]3C[C@H](NC(=N)N)C3)C(=O)C(Cc3cc(Br)cc(Br)c3)(Cc3cc(Br)cc(Br)c3)C2=O)C1.O=C(O)C(F)(F)F.O=C(O)C(F)(F)F	8 µg/mL	62 µg/mL	4 µg/mL	4 µg/mL	2 µg/mL
NCCCCN1C(=O)N(CCCCN)C(=O)C(Cc2cc(Br)c(Br)cc2Br)(Cc2cc(Br)c(Br)cc2Br)C1=O.O=C(O)C(F)(F)F.O=C(O)C(F)(F)F	8 µg/mL	27 µg/mL	8 µg/mL	4 µg/mL	4 µg/mL
N[C@H]1C[C@@H](N2C(=O)N([C@H]3C[C@@H](N)C3)C(=O)C(Cc3cc(Br)cc(Br)c3)(Cc3cc(Br)cc(Br)c3)C2=O)C1.O=C(O)C(F)(F)F.O=C(O)C(F)(F)F	8 µg/mL	50 µg/mL	4 µg/mL	4 µg/mL	8 µg/mL
CC(C)(C)c1ccc(CC2(Cc3cc(Br)cc(Br)c3)C(=O)N(CCCN)C(=O)N(CCCN)C2=O)cc1.O=C(O)C(F)(F)F.O=C(O)C(F)(F)F	8 µg/mL	47 µg/mL	8 µg/mL	2 µg/mL	4 µg/mL
CCCCCCC1(Cc2cc(Br)cc(Br)c2)C(=O)N(CCCCNC(=N)N)C(=O)N(CCCCNC(=N)N)C1=O.O=C(O)C(F)(F)F.O=C(O)C(F)(F)F (configuration not stated)	8 µg/mL	58 µg/mL	4 µg/mL	4 µg/mL	2 µg/mL
NCCCN1C(=O)N(CCCN)C(=O)C(Cc2ccc(C(F)(F)F)cc2)(Cc2ccc(C(F)(F)F)cc2)C1=O.O=C(O)C(F)(F)F.O=C(O)C(F)(F)F	128 µg/mL	> 393 µg/mL	64 µg/mL	16 µg/mL	64 µg/mL
CC(C)(C)c1ccc(CC2(Cc3cc(Br)cc(Br)c3)C(=O)N(CCCCNC(=N)N)C(=O)N(CCCCNC(=N)N)C2=O)cc1.O=C(O)C(F)(F)F.O=C(O)C(F)(F)F (configuration not stated)	4 µg/mL	39 µg/mL	2 µg/mL	2 µg/mL	2 µg/mL
NCCCN1C(=O)N(CCCN)C(=O)C(Cc2ccc(C(F)(F)F)cc2)(Cc2cc(Br)cc(Br)c2)C1=O.O=C(O)C(F)(F)F.O=C(O)C(F)(F)F	32 µg/mL	> 438 µg/mL	16 µg/mL	8 µg/mL	32 µg/mL
NCCCN1C(=O)N(CCCN)C(=O)C(Cc2ccc3cc(Br)ccc3n2)(Cc2ccc3cc(Br)ccc3n2)C1=O.O=C(O)C(F)(F)F.O=C(O)C(F)(F)F	256 µg/mL	> 455 µg/mL	64 µg/mL	8 µg/mL	32 µg/mL
CNCCCCN1C(=O)N(CCCCNC)C(=O)C(Cc2cc(Br)cc(Br)c2)(Cc2cc(Br)cc(Br)c2)C1=O.O=C(O)C(F)(F)F.O=C(O)C(F)(F)F	16 µg/mL	73 µg/mL	8 µg/mL	4 µg/mL	8 µg/mL

Compound	MIC (Pseudomonas aeruginosa)	EC50 at 1 h [1]	MIC (Escherichia coli)	MIC (Bacillus subtilis)	MIC (Staphylococcus aureus)
NCCCCN1C(=O)N(CCCCN)C(=O)C(Cc2cc(Br)cc(Br)c2)(Cc2ccc3ccccc3n2)C1=O.O=C(O)C(F)(F)F.O=C(O)C(F)(F)F	256 µg/mL	> 444 µg/mL	128 µg/mL	8 µg/mL	32 µg/mL
NCCCCN1C(=O)N(CCCCN)C(=O)C(Cc2ccc3cc(Br)ccc3n2)(Cc2ccc3cc(Br)ccc3n2)C1=O.O=C(O)C(F)(F)F.O=C(O)C(F)(F)F	256 µg/mL	> 469 µg/mL	256 µg/mL	4 µg/mL	16 µg/mL
N=C(N)NCCCCN1C(=O)N(CCCCNC(=N)N)C(=O)C(Cc2cc(Br)cc(Br)c2)(Cc2cc(C(F)(F)F)cc(C(F)(F)F)c2)C1=O.O=C(O)C(F)(F)F.O=C(O)C(F)(F)F (configuration not stated)	4 µg/mL	36 µg/mL	2 µg/mL	2 µg/mL	2 µg/mL
N[C@H]1C[C@H](N2C(=O)N([C@H]3C[C@H](N)C3)C(=O)C(Cc3cc(Br)cc(Br)c3)(Cc3cc(Br)cc(Br)c3)C2=O)C1.O=C(O)C(F)(F)F.O=C(O)C(F)(F)F	8 µg/mL	93 µg/mL	4 µg/mL	4 µg/mL	4 µg/mL
CCCCCCC1(CCCCCC)C(=O)N(CCCCN)C(=O)N(CCCCN)C1=O.O=C(O)C(F)(F)F.O=C(O)C(F)(F)F	64 µg/mL	> 333 µg/mL	32 µg/mL	8 µg/mL	16 µg/mL
N=C(N)N[C@H]1C[C@@H](N2C(=O)N([C@H]3C[C@@H](NC(=N)N)C3)C(=O)C(Cc3cc(Br)cc(Br)c3)(Cc3cc(Br)cc(Br)c3)C2=O)C1.O=C(O)C(F)(F)F.O=C(O)C(F)(F)F	8 µg/mL	75 µg/mL	4 µg/mL	2 µg/mL	2 µg/mL
NCCCCN1C(=O)N(CCCCN)C(=O)C(Cc2ccc(C(F)(F)F)cc2)(Cc2cc(Br)cc(Br)c2)C1=O.O=C(O)C(F)(F)F.O=C(O)C(F)(F)F	64 µg/mL	342 µg/mL	32 µg/mL	8 µg/mL	16 µg/mL
CN(C)CCCCN1C(=O)N(CCCCN(C)C)C(=O)C(Cc2cc(Br)cc(Br)c2)(Cc2cc(Br)cc(Br)c2)C1=O.O=C(O)C(F)(F)F.O=C(O)C(F)(F)F	64 µg/mL	157 µg/mL	8 µg/mL	4 µg/mL	8 µg/mL
N=C(N)NCCCCN1C(=O)N(CCCCNC(=N)N)C(=O)C(Cc2ccc3cc(Br)ccc3n2)(Cc2ccc3cc(Br)ccc3n2)C1=O.O=C(O)C(F)(F)F.O=C(O)C(F)(F)F	128 µg/mL	461 µg/mL	16 µg/mL	4 µg/mL	2 µg/mL
N=C(N)NCCN1C(=O)N(CCNC(=N)N)C(=O)C(Cc2cc(Br)cc(Br)c2)(Cc2cc(Br)cc(Br)c2)C1=O.O=C(O)C(F)(F)F.O=C(O)C(F)(F)F	16 µg/mL	164 µg/mL	4 µg/mL	2 µg/mL	2 µg/mL
N=C(N)NCCCN1C(=O)N(CCCNC(=N)N)C(=O)C(Cc2ccc(C(F)(F)F)cc2)(Cc2cc(Br)cc(Br)c2)C1=O.O=C(O)C(F)(F)F.O=C(O)C(F)(F)F (configuration not stated)	64 µg/mL	> 480 µg/mL	16 µg/mL	4 µg/mL	4 µg/mL
N=C(N)NCCCCN1C(=O)N(CCCCNC(=N)N)C(=O)C(Cc2ccc(Br)c3ccccc23)(Cc2ccc(Br)c3ccccc23)C1=O.O=C(O)C(F)(F)F.O=C(O)C(F)(F)F	8 µg/mL	36 µg/mL	4 µg/mL	4 µg/mL	4 µg/mL
CC(C)(C)c1ccc(CC2(Cc3cc(Br)cc(Br)c3)C(=O)N(CCCCN)C(=O)N(CCCCN)C2=O)cc1.O=C(O)C(F)(F)F.O=C(O)C(F)(F)F	8 µg/mL	82 µg/mL	8 µg/mL	4 µg/mL	4 µg/mL
N[C@H]1CC[C@@H](N2C(=O)N([C@H]3CC[C@@H](N)CC3)C(=O)C(Cc3cc(Br)cc(Br)c3)(Cc3cc(Br)cc(Br)c3)C2=O)CC1.O=C(O)C(F)(F)F.O=C(O)C(F)(F)F	8 µg/mL	15 µg/mL	4 µg/mL	4 µg/mL	4 µg/mL
N=C(N)NCCCCN1C(=O)N(CCCCNC(=N)N)C(=O)C(Cc2c(Br)cc(Br)cc2Br)(Cc2c(Br)cc(Br)cc2Br)C1=O.O=C(O)C(F)(F)F.O=C(O)C(F)(F)F	4 µg/mL	30 µg/mL	4 µg/mL	1 µg/mL	2 µg/mL
N=C(N)NCCCCCN1C(=O)N(CCCCCNC(=N)N)C(=O)C(Cc2cc(Br)cc(Br)c2)(Cc2cc(Br)cc(Br)c2)C1=O.O=C(O)C(F)(F)F.O=C(O)C(F)(F)F	8 µg/mL	29 µg/mL	4 µg/mL	4 µg/mL	4 µg/mL
N=C(N)N[C@H]1CC[C@@H](N2C(=O)N([C@H]3CC[C@@H](NC(=N)N)CC3)C(=O)C(Cc3cc(Br)cc(Br)c3)(Cc3cc(Br)cc(Br)c3)C2=O)CC1.O=C(O)C(F)(F)F.O=C(O)C(F)(F)F	4 µg/mL	30 µg/mL	4 µg/mL	1 µg/mL	2 µg/mL
